Source: ChEMBL document CHEMBL2429828, “Discovery of thiazolyl-phthalazinone acetamides as potent glucose uptake activators via high-throughput screening” (Bioorg Med Chem Lett, 2013)
Active and inactive are the calls of the source. The rule behind the calls is not given here.

Experiments:
[1] = test system: L6; assay: Induction of glucose uptake in rat L6 cells pulsed with C14-deoxy glucose at 10 uM after 24 hrs in presence of insulin relative to control; type: functional
Outline: (§1)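 L6 rat skeletal muscle cells grown in MEM alpha with 10% serum, differentiated at confluence in 2% serum, then serum-starved. Treated overnight; after 24 h, pulsed 10 min with 14C-deoxyglucose in presence of insulin. Uptake read by scintillation after lysis with Microscint PS.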

[2] = test system: L6; assay: Induction of glucose uptake in rat L6 cells pulsed with C14-deoxy glucose after 24 hrs in presence of insulin; type: functional, cell-based; settings: L6, 24 h; outline: as §1
[3] = target: T1, Peroxisome proliferator-activated receptor gamma (Homo sapiens) (UniProt P37231); assay: Transactivation of GAL4 DNA binding domain-fused human PPAR-gamma ligand binding domain transfected in African green monkey CV1 cells after 24 hrs by luciferase reporter gene assay; type: cell-based; settings: CV-1
T1 sequence (whole entry): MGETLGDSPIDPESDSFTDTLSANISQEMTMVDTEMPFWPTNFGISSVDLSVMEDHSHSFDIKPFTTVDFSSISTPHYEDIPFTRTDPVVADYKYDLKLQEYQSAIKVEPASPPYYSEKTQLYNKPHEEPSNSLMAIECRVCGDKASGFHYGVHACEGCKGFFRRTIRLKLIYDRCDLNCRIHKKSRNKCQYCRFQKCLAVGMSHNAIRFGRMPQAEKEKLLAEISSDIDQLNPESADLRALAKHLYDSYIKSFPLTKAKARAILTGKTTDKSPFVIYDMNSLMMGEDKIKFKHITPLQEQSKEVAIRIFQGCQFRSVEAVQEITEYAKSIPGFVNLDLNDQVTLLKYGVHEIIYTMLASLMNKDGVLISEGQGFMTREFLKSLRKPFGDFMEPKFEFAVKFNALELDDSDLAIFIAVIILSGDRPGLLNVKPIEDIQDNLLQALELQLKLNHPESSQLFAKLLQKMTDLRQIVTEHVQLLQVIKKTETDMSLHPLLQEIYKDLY
Outline: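 CV-1 cells seeded at 25,000 cells/well, incubated overnight, then transiently co-transfected (Lipofectamine 2000) with Gal4-element luciferase reporter and GAL4 DBD–PPAR-γ LBD plasmid. Compounds added 6 h post-transfection for 24 h, then luminescence read. Values expressed as % of 1 µM rosiglitazone response (set as 100%). Triplicates, repeated twice.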

Activity [3] [%]	SMILES	fold change (FC) [1]	EC50 [2] [nM]	Activity [1]
–	Cn1nc(CC(=O)NC23CC4CC(CC(O)(C4)C2)C3)c2ccccc2c1=O	0.7	–	–
–	COc1ccc2c(oc3ccccc32)c1NC(=O)Cc1nn(C)c(=O)c2ccccc12	1.3	–	–
–	COC(=O)CCCCC(=O)N(C)c1nc(-c2ccccc2)cs1	1.2	–	–
–	Cn1nc(CC(=O)Nc2nc(-c3ccccc3)c(C(=O)O)s2)c2ccccc2c1=O	1.3	–	–
–	CCOC(=O)Cc1nn(CC(=O)c2ccccc2)c(=O)c2ccccc12	1.1	–	–
–	Cn1nc(CC(=O)Nc2nc(-c3ccccc3O)cs2)c2ccccc2c1=O	1.3	–	–
–	Cn1nc(CC(=O)Nc2ccc(Cl)c(C(F)(F)F)c2)c2ccccc2c1=O	2	2560	–
–	CN(C(=O)Cc1nn(C)c(=O)c2ccccc12)c1nc(-c2ccccc2)cs1	1.8	5960	–
–	Cn1nc(CC(=O)Nc2ncc(-c3ccccc3)s2)c2ccccc2c1=O	1.6	–	–
–	Nc1nc(-c2ccccc2)cs1	–	–	inactive
–	Cn1nc(CC(=O)Nc2nccc(=O)[nH]2)c2ccccc2c1=O	1.2	–	–
–	O=C(Cc1n[nH]c(=O)c2ccccc12)NNC(=O)c1nc(-c2ccccc2)cs1	0.9	–	–
0.3	Cn1nc(CC(=O)Nc2nc(-c3ccccc3)cs2)c2ccccc2c1=O	1.8	70	–
–	CN(CCOc1ccc(CC2SC(=O)NC2=O)cc1)c1ccccn1 (centres undefined) [ROSIGLITAZONE]	1.8	4490	–
–	Cc1sc(NC(=O)Cc2nn(C)c(=O)c3ccccc23)nc1-c1ccccc1	3.4	10	–
–	CCOC(=O)c1sc(NC(=O)Cc2nn(C)c(=O)c3ccccc23)nc1C	0.9	40	–
–	Cn1nc(CC(=O)NCc2n[nH]c(=O)c3ccccc23)c2ccccc2c1=O	0.8	–	–
–	Cn1nc(CC(=O)Nc2cc(-c3ccc(F)cc3)on2)c2ccccc2c1=O	1.3	–	–
–	O=C(O)CCCCC(=O)Nc1nc(-c2ccccc2)cs1	–	–	inactive

Activity [3] [%]	SMILES	fold change (FC) [1]	EC50 [2] [nM]	Activity [1]
–	O=C(Cc1nn(CCO)c(=O)c2ccccc12)Nc1nc(-c2ccccc2)cs1	0.8	–	–
–	Cn1nc(CC(=O)Nc2nc(-c3ccc(C(F)(F)F)cc3)cs2)c2ccccc2c1=O	3.2	–	–
–	Cn1nc(CC(=O)Nc2ncc(-c3ccccc3)c(=O)[nH]2)c2ccccc2c1=O	1.9	7470	–
–	CCc1oc(NC(=O)Cc2nn(C)c(=O)c3ccccc23)nc1-c1ccccc1	1	–	–
–	O=C(O)Cc1nn(CC(=O)c2ccccc2)c(=O)c2ccccc12	0.9	–	–
–	Cn1nc(CC(=O)Nc2nc(-c3ccc(F)cc3)cs2)c2ccccc2c1=O	2.7	–	–
–	CCOC(=O)Cc1nnc(O)c2ccccc12	–	–	inactive
–	O=C(Cc1n[nH]c(=O)c2ccccc12)Nc1nc(-c2ccccc2)cs1	1.8	40	–
–	NNC(=O)Cc1n[nH]c(=O)c2ccccc12	–	–	inactive
–	Cn1nc(CC(=O)Nc2nccc3ccccc23)c2ccccc2c1=O	4.9	170	–
–	CCOC(=O)CN(C(=O)Cc1nn(C)c(=O)c2ccccc12)c1nc(-c2ccccc2)cs1	1.9	280	–
–	Cn1nc(CC(=O)Nc2nc(-c3ccc(Cl)cc3)cs2)c2ccccc2c1=O	3.4	–	–
–	CN(C(=O)CCCCC(=O)O)c1nc(-c2ccccc2)cs1	0.9	–	–
–	Cc1sc(NC(=O)Cc2nn(C)c(=O)c3ccccc23)nc1-c1ccc(Br)cc1	3.4	3	–
–	Cn1nc(CC(=O)Nc2nc(-c3ccc(Br)cc3)cs2)c2ccccc2c1=O	3.6	100	–
–	O=C(O)Cc1nnc(O)c2ccccc12	–	–	inactive
–	Cn1nc(CC(=O)Nc2nccs2)c2ccccc2c1=O	1.7	120	–
–	CCOC(=O)c1sc(NC(=O)Cc2nn(C)c(=O)c3ccccc23)nc1-c1ccccc1	1.3	–	–
1	COc1ccc(-c2nc(NC(=O)Cc3nn(C)c(=O)c4ccccc34)sc2C)cc1	2.9	9	–
